Test results as given in PMC4980839 (Archiv der Pharmazie, 2010).
Where two headings read alike, the source gives them in different places.

How the values were obtained:
Type in all cases: biochemical
human PDE5 = human PDE5 (Homo sapiens, UniProt O76074); assay: PDE5 inhibition, IMAP fluorescence polarization phosphodiesterase assay; details: for inhibition at 50 µM: read-out: % cGMP inhibition (50 μM)
PDE3B = PDE3B (Homo sapiens, UniProt Q13370); assay: PDE3B inhibition
In short: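 Reaction started with a substrate solution of 50 nM TAMRA-cGMP and/or Fl-cAMP. Run 60 min at room temperature, stopped with IMAP binding solution. Hydrolysis read as fluorescence polarization (TAMRA 530–590 nm).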

PDE11A = PDE11A (Homo sapiens, UniProt Q9HCR9); assay: PDE11A inhibition
PDE4B = PDE4B (Homo sapiens, UniProt Q07343); assay: PDE4B inhibition
[1] = read-out: IC50 PDE3B cGMP, cGMP as substrate

Sequence of PDE3B (Q13370 592-1112 limits assumed): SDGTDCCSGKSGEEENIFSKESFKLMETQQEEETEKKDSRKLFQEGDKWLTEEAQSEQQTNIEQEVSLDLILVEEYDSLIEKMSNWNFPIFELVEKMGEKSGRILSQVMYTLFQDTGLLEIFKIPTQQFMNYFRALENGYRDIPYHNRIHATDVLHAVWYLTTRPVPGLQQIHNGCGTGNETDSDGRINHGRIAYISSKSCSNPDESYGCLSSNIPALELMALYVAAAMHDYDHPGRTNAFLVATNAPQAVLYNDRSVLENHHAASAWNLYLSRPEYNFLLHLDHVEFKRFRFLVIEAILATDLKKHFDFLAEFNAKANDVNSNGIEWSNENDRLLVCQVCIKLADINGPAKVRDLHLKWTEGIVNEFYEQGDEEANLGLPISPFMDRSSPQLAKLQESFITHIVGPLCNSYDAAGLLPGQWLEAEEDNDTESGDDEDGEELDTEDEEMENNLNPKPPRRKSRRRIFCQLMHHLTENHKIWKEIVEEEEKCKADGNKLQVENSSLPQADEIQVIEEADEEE
Sequence of PDE11A (Q9HCR9 whole entry): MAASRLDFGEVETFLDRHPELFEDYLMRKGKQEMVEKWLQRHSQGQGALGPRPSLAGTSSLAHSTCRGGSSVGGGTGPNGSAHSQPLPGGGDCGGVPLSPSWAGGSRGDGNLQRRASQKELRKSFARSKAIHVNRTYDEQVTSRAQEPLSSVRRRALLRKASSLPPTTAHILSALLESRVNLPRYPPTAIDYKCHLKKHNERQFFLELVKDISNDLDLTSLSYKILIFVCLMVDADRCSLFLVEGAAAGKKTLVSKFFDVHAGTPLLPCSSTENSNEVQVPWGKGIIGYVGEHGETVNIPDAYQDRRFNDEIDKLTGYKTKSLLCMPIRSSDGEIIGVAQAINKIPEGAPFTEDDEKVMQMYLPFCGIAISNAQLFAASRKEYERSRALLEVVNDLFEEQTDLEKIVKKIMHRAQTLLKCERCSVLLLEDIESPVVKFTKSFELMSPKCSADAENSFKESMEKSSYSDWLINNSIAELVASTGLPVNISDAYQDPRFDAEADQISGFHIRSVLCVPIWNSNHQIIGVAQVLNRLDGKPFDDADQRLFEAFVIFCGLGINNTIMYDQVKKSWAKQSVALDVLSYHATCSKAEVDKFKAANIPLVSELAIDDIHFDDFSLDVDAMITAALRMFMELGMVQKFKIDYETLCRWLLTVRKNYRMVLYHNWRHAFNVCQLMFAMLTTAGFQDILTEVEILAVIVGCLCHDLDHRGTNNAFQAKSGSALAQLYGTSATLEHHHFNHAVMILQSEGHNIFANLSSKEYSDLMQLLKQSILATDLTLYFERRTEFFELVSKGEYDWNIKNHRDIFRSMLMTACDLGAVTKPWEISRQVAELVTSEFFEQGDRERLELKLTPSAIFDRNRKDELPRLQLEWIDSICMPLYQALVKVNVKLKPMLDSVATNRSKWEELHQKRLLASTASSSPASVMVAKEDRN
Sequence of PDE4B (Q07343 whole entry): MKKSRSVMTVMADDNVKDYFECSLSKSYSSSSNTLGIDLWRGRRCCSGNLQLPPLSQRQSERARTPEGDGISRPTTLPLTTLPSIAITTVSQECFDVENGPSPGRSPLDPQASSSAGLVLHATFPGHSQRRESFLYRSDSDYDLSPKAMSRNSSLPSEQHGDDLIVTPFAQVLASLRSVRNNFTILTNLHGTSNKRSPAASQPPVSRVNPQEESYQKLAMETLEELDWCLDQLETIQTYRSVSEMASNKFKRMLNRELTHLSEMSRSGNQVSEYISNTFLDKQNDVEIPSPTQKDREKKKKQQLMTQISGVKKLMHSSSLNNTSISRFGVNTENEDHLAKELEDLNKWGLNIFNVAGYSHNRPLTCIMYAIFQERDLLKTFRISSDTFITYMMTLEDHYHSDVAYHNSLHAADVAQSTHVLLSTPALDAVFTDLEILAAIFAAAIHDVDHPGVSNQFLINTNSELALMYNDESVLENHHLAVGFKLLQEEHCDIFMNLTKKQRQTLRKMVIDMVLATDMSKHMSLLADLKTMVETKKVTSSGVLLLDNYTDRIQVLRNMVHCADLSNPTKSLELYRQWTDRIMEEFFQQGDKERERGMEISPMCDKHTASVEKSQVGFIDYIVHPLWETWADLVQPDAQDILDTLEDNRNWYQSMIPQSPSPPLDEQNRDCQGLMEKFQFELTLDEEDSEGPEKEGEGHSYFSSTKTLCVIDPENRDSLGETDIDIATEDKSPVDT

Row | Structure (SMILES) | inhibition at 50 µM (human PDE5) [%] | also measured
1 | COC(=O)[C@H]1Cc2c([nH]c3ccccc23)[C@@H](c2ccc(Cl)cc2)N1 [I, Methyl (1R,3R)-1-(4 chlorophenyl)-2,3,4,9-tetrahydro-1H-β-carboline-3-carboxylate] | 35 | 
2 | COC(=O)[C@H]1Cc2c([nH]c3ccccc23)[C@H](c2ccc(Cl)cc2)N1 [II, Methyl (1S,3R)-1-(4-chlorophenyl)-2,3,4,9-tetrahydro-1H-β-carboline-3-carboxylate] | 4 | 
3 | COC(=O)[C@@H]1Cc2c([nH]c3ccccc23)[C@H](c2ccc(Cl)cc2)N1 [III, Methyl (1S,3S)-1-(4-chlorophenyl)-2,3,4,9-tetrahydro-1H-β-carboline-3-carboxylate] | 9 | 
4 | COC(=O)[C@@H]1Cc2c([nH]c3ccccc23)[C@@H](c2ccc(Cl)cc2)N1 [IV, Methyl (1R,3S)-1-(4-chlorophenyl)-2,3,4,9-tetrahydro-1H-β-carboline-3-carboxylate] | 48 | 
5 | CC(C)(C)N1C(=O)[C@H]2Cc3c([nH]c4ccccc34)[C@@H](c3ccc(Cl)cc3)N2C1=O [IX, (5R,11aR)-2-tert-Butyl-5-(4-chlorophenyl)-5,6,11,11a-tetrahydro-1H-imidazo[1’,5’:1,6]pyrido[3,4-b]indole-1,3(2H)-dione] | 100 | IC50 (human PDE5): 600 nM
6 | CN1CC(=O)N2[C@H](c3ccc4c(c3)OCO4)c3[nH]c4ccccc4c3C[C@@H]2C1=O [Tadalafil, reference compound] |  | IC50 (PDE3B): > 50 µM; IC50 (PDE3B; [1]): > 50 µM
7 | CCN1C(=O)[C@H]2Cc3c([nH]c4ccccc34)[C@@H](c3ccc(Cl)cc3)N2C1=O [V, (5R,11aR)-2-Ethyl-5-(4-chlorophenyl)-5,6,11,11a-tetrahydro-1H-imidazo[1’,5’:1,6]pyrido[3,4-b]indole-1,3(2H)-dione] | 85 | IC50 (human PDE5): 1100 nM
8 | CCN1C(=O)[C@H]2Cc3c([nH]c4ccccc34)[C@H](c3ccc(Cl)cc3)N2C1=O [VI, (5S,11aR)-2-Ethyl-5-(4-chlorophenyl)-5,6,11,11a-tetrahydro-1H-imidazo[1’,5’:1,6]pyrido[3,4-b]indole-1,3(2H)-dione] | 47 | 
9 | CCN1C(=O)[C@@H]2Cc3c([nH]c4ccccc34)[C@H](c3ccc(Cl)cc3)N2C1=O [VII, (5S,11aS)-2-Ethyl-5-(4-chlorophenyl)-5,6,11,11a-tetrahydro-1H-imidazo[1’,5’:1,6]pyrido[3,4-b]indole-1,3(2H)-dione] | 30 | 
10 | CCN1C(=O)[C@@H]2Cc3c([nH]c4ccccc34)[C@@H](c3ccc(Cl)cc3)N2C1=O [VIII, (5R,11aS)-2-Ethyl-5-(4-chlorophenyl)-5,6,11,11a-tetrahydro-1H-imidazo[1’,5’:1,6]pyrido[3,4-b]indole-1,3(2H)-dione] | 102 | 
11 | CC(C)(C)N1C(=O)[C@H]2Cc3c([nH]c4ccccc34)[C@H](c3ccc(Cl)cc3)N2C1=O [X, (5S,11aR)-2-tert-Butyl-5-(4-chlorophenyl)-5,6,11,11a-tetrahydro-1H-imidazo[1’,5’:1,6]pyrido[3,4-b]indole-1,3(2H)-dione] | 54 | 
12 | CC(C)(C)N1C(=O)[C@@H]2Cc3c([nH]c4ccccc34)[C@H](c3ccc(Cl)cc3)N2C1=O [XI, (5S,11aS)-2-tert-Butyl-5-(4-chlorophenyl)-5,6,11,11a-tetrahydro-1H-imidazo[1’,5’:1,6]pyrido[3,4-b]indole-1,3(2H)-dione] | 20 | 
13 | CC(C)(C)N1C(=O)[C@@H]2Cc3c([nH]c4ccccc34)[C@@H](c3ccc(Cl)cc3)N2C1=O [XII, (5R,11aS)-2-tert-Butyl-5-(4-chlorophenyl)-5,6,11,11a-tetrahydro-1H-imidazo[1’,5’:1,6]pyrido[3,4-b]indole-1,3(2H)-dione] | 83 | IC50 (human PDE5): > 10000 nM
14 | O=C1[C@H]2Cc3c([nH]c4ccccc34)[C@@H](c3ccc(Cl)cc3)N2C(=O)N1c1ccc(Cl)cc1 [XIII, (5R,11aR)-2,5-Bis(4-chlorophenyl)-5,6,11,11a-tetrahydro-1H-imidazo[1’,5’:1,6]pyrido[3,4-b]indole-1,3(2H)-dione] | 22 | 
15 | O=C1[C@H]2Cc3c([nH]c4ccccc34)[C@H](c3ccc(Cl)cc3)N2C(=O)N1c1ccc(Cl)cc1 [XIV, (5S,11aR)-2,5-Bis(4-chlorophenyl)-5,6,11,11a-tetrahydro-1H-imidazo[1’,5’:1,6]pyrido[3,4-b]indole-1,3(2H)-dione] | 29 | 
16 | COC(=O)[C@@H]1Cc2c([nH]c3ccccc23)[C@H](c2ccc(Cl)cc2)N1C(=O)CCl [XIX, Methyl (1S, 3S)-1-(4-chlorophenyl)-2-(chloroacetyl)-2,3,4,9-tetrahydro-1H-b-carboline-3-carboxylate] |  | % cGMP inhibition (50 μM) (human PDE5; PDE5, compound at 50 μM, triplicate, TAMRA-cGMP substrate): 6%
17 | O=C1[C@@H]2Cc3c([nH]c4ccccc34)[C@H](c3ccc(Cl)cc3)N2C(=O)N1c1ccc(Cl)cc1 [XV, (5S,11aS)-2,5-Bis(4-chlorophenyl)-5,6,11,11a-tetrahydro-1H-imidazo[1’,5’:1,6]pyrido[3,4-b]indole-1,3(2H)-dione] | 33 | 
18 | O=C1[C@@H]2Cc3c([nH]c4ccccc34)[C@@H](c3ccc(Cl)cc3)N2C(=O)N1c1ccc(Cl)cc1 [XVI, (5R,11aS)-2,5-Bis(4-chlorophenyl)-5,6,11,11a-tetrahydro-1H-imidazo[1’,5’:1,6]pyrido[3,4-b]indole-1,3(2H)-dione] | 84 | IC50 (human PDE5): 1090 nM
19 | COC(=O)[C@H]1Cc2c([nH]c3ccccc23)[C@@H](c2ccc(Cl)cc2)N1C(=O)CCl [XVII, Methyl (1R,3R)-1-(4-chlorophenyl)-2-(chloroacetyl)-2,3,4,9-tetrahydro-1H-β-carboline-3-carboxylate] | 25 | 
20 | COC(=O)[C@H]1Cc2c([nH]c3ccccc23)[C@H](c2ccc(Cl)cc2)N1C(=O)CCl [XVIII, Methyl (1S,3R)-1-(4-chlorophenyl)-2-(chloroacetyl)-2,3,4,9-tetrahydro-1H-β-carboline-3-carboxylate] | 6 | 
21 | COC(=O)[C@@H]1Cc2c([nH]c3ccccc23)[C@@H](c2ccc(Cl)cc2)N1C(=O)CCl [XX, Methyl (1R,3S)-1-(4-chlorophenyl)-2-(chloroacetyl)-2,3,4,9-tetrahydro-1H-β-carboline-3-carboxylate] | 78 | 
22 | CCN1CC(=O)N2[C@H](c3ccc(Cl)cc3)c3[nH]c4ccccc4c3C[C@@H]2C1=O [XXI, (6R,12aR)-2-Ethyl-6-(4-chlorophenyl)-2,3,6,7,12,12a-hexahydropyrazino[1’,2’:1,6]pyrido[3,4-b]indole-1,4-dione] | 102 | IC50 (PDE3B): > 50 µM; IC50 (PDE3B; [1]): > 50 µM; IC50 (PDE11A; IC50 PDE11A cAMP, cAMP as substrate): 706 nM; IC50 (PDE11A; IC50 PDE11A cGMP, cGMP as substrate): 157 nM; Selectivity index IC50 (PDE11/PDE5) cGMP/cGMP (PDE11A; PDE11A with cGMP versus PDE5 with cGMP): 52.3; IC50 (PDE4B): > 50 µM; potency compared with tadalafil (human PDE5; PDE5 IC50 relative to tadalafil): two-fold; IC50 (human PDE5; read-out: IC50 PDE5A, Table 5 PDE panel): 3 nM
23 | CCN1CC(=O)N2[C@@H](c3ccc(Cl)cc3)c3[nH]c4ccccc4c3C[C@@H]2C1=O [XXII, (6S,12aR)-2-Ethyl-6-(4-chlorophenyl)-2,3,6,7,12,12a-hexahydropyrazino[1’,2’:1,6]pyrido[3,4-b]indole-1,4-dione] | 80 | IC50 (human PDE5): 1720 nM
24 | CCN1CC(=O)N2[C@@H](c3ccc(Cl)cc3)c3[nH]c4ccccc4c3C[C@H]2C1=O [XXIII, (6S,12aS)-2-Ethyl-6-(4-chlorophenyl)-2,3,6,7,12,12a-hexahydropyrazino[1’,2’:1,6]pyrido[3,4-b]indole-1,4-dione] | 45 | 
25 | CCN1CC(=O)N2[C@H](c3ccc(Cl)cc3)c3[nH]c4ccccc4c3C[C@H]2C1=O [XXIV, (6R,12aS)-2-Ethyl-6-(4-chlorophenyl)-2,3,6,7,12,12a-hexahydropyrazino[1’,2’:1,6]pyrido[3,4-b]indole-1,4-dione] | 87 | IC50 (human PDE5): 1200 nM
26 | CC(C)(C)N1CC(=O)N2[C@H](c3ccc(Cl)cc3)c3[nH]c4ccccc4c3C[C@@H]2C1=O [XXV, (6R,12aR)-2-tert-Butyl-6-(4-chlorophenyl)-2,3,6,7,12,12a-hexahydropyrazino[1’,2’:1,6]pyrido[3,4-b]indole-1,4-dione] | 55 | 
27 | CC(C)(C)N1CC(=O)N2[C@@H](c3ccc(Cl)cc3)c3[nH]c4ccccc4c3C[C@@H]2C1=O [XXVI, (6S,12aR)-2-tert-Butyl-6-(4-chlorophenyl)-2,3,6,7,12,12a-hexahydropyrazino[1’,2’:1,6]pyrido[3,4-b]indole-1,4-dione] | 10 | 
28 | CC(C)(C)N1CC(=O)N2[C@@H](c3ccc(Cl)cc3)c3[nH]c4ccccc4c3C[C@H]2C1=O [XXVII, (6S,12aS)-2-tert-Butyl-6-(4-chlorophenyl)-2,3,6,7,12,12a-hexahydropyrazino[1’,2’:1,6]pyrido[3,4-b]indole-1,4-dione] | 42 | 
29 | CC(C)(C)N1CC(=O)N2[C@H](c3ccc(Cl)cc3)c3[nH]c4ccccc4c3C[C@H]2C1=O [XXVIII, (6R,12aS)-2-tert-Butyl-6-(4-chlorophenyl)-2,3,6,7,12,12a-hexahydropyrazino[1’,2’:1,6]pyrido[3,4-b]indole-1,4-dione] | 55 | 
